Data published in ChEMBL document CHEMBL1135414, “Structure-activity relationships at human and rat A2B adenosine receptors of xanthine derivatives substituted at the 1-, 3-, 7-, and 8-positions” (J Med Chem, 2002).

Tests used:
Adenosine receptor A2a = Adenosine receptor A2a (Rattus norvegicus, UniProt P30543); assay: Binding affinity at rat Adenosine A2A receptor by [3H]-CGS- 21680 displacement.
Adenosine receptor A1 = target: T1, Adenosine receptor A1 (Rattus norvegicus, UniProt P25099); assay: Binding affinity of specific [3H]R-PIA binding to rat Adenosine A1 receptor in HEK293 cells; format: cell-based
T1 sequence (P25099 whole entry): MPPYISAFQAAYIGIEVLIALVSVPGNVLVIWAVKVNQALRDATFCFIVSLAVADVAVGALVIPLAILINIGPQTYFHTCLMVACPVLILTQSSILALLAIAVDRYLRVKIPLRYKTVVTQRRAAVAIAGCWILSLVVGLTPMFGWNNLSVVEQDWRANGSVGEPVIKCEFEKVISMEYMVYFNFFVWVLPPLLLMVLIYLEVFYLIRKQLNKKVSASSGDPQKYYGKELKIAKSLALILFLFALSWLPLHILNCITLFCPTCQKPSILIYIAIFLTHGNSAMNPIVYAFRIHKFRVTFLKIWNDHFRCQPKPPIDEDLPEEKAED

Adenosine receptor A2b [1] = target: T2, Adenosine receptor A2b (Homo sapiens, UniProt P29275); assay: Binding affinity at human Adenosine A2B receptor expressed in HEK293 cells, using [125I]ABOPX as radioligand; format: cell-based
T2 sequence (P29275 whole entry): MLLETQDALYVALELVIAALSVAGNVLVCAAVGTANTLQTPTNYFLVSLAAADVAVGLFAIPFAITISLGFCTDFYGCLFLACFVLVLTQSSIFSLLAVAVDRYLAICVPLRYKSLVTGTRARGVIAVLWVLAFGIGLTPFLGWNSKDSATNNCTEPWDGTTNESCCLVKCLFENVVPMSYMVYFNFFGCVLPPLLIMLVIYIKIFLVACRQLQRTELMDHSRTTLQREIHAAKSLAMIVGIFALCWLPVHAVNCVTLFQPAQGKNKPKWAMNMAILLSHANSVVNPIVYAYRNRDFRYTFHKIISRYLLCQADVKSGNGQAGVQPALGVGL

Adenosine receptor A2b [2] = target: T3, Adenosine receptor A2b (Rattus norvegicus, UniProt P29276); assay: Inhibition of […] binding to rat Adenosine A2B receptor expressed in HEK cells; format: cell-based, HEK293
T3 sequence (P29276 whole entry): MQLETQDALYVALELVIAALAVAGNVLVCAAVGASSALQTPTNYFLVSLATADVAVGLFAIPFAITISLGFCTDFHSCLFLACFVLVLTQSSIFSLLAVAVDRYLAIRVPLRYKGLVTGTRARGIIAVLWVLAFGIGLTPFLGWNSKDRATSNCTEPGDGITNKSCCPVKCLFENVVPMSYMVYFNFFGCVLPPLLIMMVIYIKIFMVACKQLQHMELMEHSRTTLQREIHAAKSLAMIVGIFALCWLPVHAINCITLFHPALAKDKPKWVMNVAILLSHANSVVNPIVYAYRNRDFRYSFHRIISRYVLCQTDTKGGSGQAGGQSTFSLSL

Rattus norvegicus [3] = species: Rattus norvegicus; assay: Relative affinities for rat Adenosine A1 and Adenosine A2B receptors
Adenosine receptor A3 = target: T4, Adenosine receptor A3 (Homo sapiens, UniProt P0DMS8); assay: Inhibition of [125I]I-AB-MECA binding to human Adenosine A3 receptor
T4 sequence (P0DMS8 whole entry): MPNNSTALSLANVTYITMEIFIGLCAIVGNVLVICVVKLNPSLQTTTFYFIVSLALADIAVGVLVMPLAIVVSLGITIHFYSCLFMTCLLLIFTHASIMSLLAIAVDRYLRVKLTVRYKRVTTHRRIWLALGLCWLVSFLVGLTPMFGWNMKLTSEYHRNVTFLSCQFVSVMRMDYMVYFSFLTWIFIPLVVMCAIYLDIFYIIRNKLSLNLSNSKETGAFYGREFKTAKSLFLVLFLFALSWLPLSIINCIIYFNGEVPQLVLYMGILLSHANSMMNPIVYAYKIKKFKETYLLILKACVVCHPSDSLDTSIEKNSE

Rattus norvegicus [4] = species: Rattus norvegicus; assay: Relative affinities for rat Adenosine A2A and Adenosine A2B receptors
[5] = target: Adenosine receptor A2a (Rattus norvegicus) (UniProt P30543); assay: Displacement of [3H]-CGS- 21680 from Adenosine A2A receptor of rat striatal membranes; format: cell membranes; design: concentration or dose not given beside the values; conditions: Membrane
Procedure, shortened: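 Competition of specific [3H]CGS 21680 binding in rat striatal membranes, reported as Ki ± SEM or as percent displacement at the stated concentration; n = 3–5.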

[6] = target: T5, Adenosine receptor A1 (Rattus norvegicus) (UniProt P25099); assay: Percent displacement of [3H]-R-PIA from rat Adenosine A1 receptor in HEK293 cells; format: cell-based
T5 sequence (whole entry): T1 sequence (P25099 whole entry)

Adenosine receptor A2a (Rattus norvegicus), sequence (P30543 whole entry): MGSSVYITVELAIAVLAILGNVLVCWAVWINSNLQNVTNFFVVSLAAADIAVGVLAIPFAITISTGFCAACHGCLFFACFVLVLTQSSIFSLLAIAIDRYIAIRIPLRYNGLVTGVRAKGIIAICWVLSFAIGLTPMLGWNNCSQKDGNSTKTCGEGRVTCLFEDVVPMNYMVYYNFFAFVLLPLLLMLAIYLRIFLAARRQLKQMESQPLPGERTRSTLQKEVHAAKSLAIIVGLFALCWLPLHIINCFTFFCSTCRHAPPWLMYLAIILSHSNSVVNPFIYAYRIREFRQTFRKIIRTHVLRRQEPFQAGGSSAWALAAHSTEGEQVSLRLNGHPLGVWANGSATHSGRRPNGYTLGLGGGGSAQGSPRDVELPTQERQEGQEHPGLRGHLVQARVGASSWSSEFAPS
Adenosine receptor A2a, sequence (P30543 whole entry): as above

Row | Structure (SMILES) | Ki (Adenosine receptor A1) [nM] | Ki (Adenosine receptor A2b [1]) [nM] | also measured
1 | CCCn1c(=O)c2[nH]c(-c3ccc(OC)cc3O)nc2n(CCC)c1=O | 97.7 | 46.5 | Ki (Adenosine receptor A2a): 5500 nM
2 | C#CCn1c(=O)c2[nH]cnc2n(C)c1=O | 5830 | 511 | Ki (Adenosine receptor A2a): 33600 nM; Ki (Adenosine receptor A2b [2]): 2150 nM; Ratio (Rattus norvegicus [3]): 2.7; Ki (Adenosine receptor A3): 10900 nM; Ratio (Rattus norvegicus [4]): 16
3 | CCCn1c(=O)[nH]c2[nH]c(C3CCCC3)nc2c1=O | 7.68 |  | 
4 | CCCn1c(=O)c2nc(-c3cccc(O)c3O)[nH]c2n(CCC)c1=O | 39 | 125 | Displacement [5]: < 10%
5 | CCCn1c(=O)c2nc(-c3cc(O)ccc3O)[nH]c2n(CCC)c1=O | 7.46 | 138 | Ki (Adenosine receptor A2a): 17300 nM
6 | CCCn1c(=O)c2nc(-c3cc(O)c(OC)c(O)c3)[nH]c2n(CCC)c1=O | 30.3 | 59.5 | Ki (Adenosine receptor A2a): 1340 nM
7 | C=CCn1c(=O)c2[nH]c(-c3ccccc3)nc2n(C)c1=O | 302 | 37 | Ki (Adenosine receptor A2a): 1920 nM; Ki (Adenosine receptor A2b [2]): 174 nM; Ratio (Rattus norvegicus [3]): 1.7; Ratio (Rattus norvegicus [4]): 11
8 | Cn1c(=O)n(CCc2ccccc2)c(=O)c2[nH]cnc21 | 27600 | 646 | Displacement [5]: < 10%; Ki (Adenosine receptor A2b [2]): 5530 nM; Ratio (Rattus norvegicus [3]): 5; Ki (Adenosine receptor A3): 6880 nM; Ratio (Rattus norvegicus [4]): > 20
9 | Cn1c(=O)c2c(ncn2CCN)n(C)c1=O |  | 23500 | 
10 | O=c1[nH]c2[nH]cnc2c(=O)n1CCc1ccccc1 |  |  | Displacement [5]: < 10%
11 | O=c1[nH]c2[nH]cnc2c(=O)n1C1CCCC1 |  |  | Displacement [5]: < 10%
12 | CCCn1c(=O)c2nc(-c3ccc(Cl)cc3OC)[nH]c2n(CCC)c1=O |  | 6530 | 
13 | CC(=O)CCCCn1c(=O)c2c(ncn2C)n(C)c1=O [PENTOXIFYLLINE] |  | 5180 | 
14 | C=CCn1cnc2c1c(=O)n(C)c(=O)n2C |  | 9490 | 
15 | CCCn1c(=O)c2[nH]c(-c3ccc(OCC(=O)Nc4ccc(C#N)cc4)cc3)nc2n(CCC)c1=O |  |  | Ki (Adenosine receptor A2b [2]): 12.8 nM; Ratio (Rattus norvegicus [3]): 1.3; Ratio (Rattus norvegicus [4]): 48
16 | CCCn1c(=O)[nH]c2[nH]cnc2c1=O |  |  | Displacement [5]: < 10%; Ratio (Rattus norvegicus [3]): 1.8; Ratio (Rattus norvegicus [4]): > 10
17 | CCn1c(=O)c2nc[nH]c2n(CC)c1=O |  | 1770 | 

Row | Structure (SMILES) | Ki (Adenosine receptor A1) [nM] | Ki (Adenosine receptor A2b [1]) [nM] | also measured
18 | C=CCn1c(=O)c2c(nc(-c3ccccc3)n2C)n(C)c1=O |  | 11400 | Ki (Adenosine receptor A2a): 23500 nM; Displacement [6]: < 10%
19 | CCn1c(=O)c2nc[nH]c2n(C)c1=O | 24700 | 1620 | Ki (Adenosine receptor A2a): 9780 nM
20 | Cn1c(=O)c2[nH]c(-c3ccccc3)nc2n(C)c1=O [8-PHENYL THEOPHYLLINE] |  | 415 | 
21 | Cn1c(=O)c2[nH]c(-c3ccc([N+](=O)[O-])cc3[N+](=O)[O-])nc2n(C)c1=O |  | 15400 | 
22 | Cn1c(=O)c2c(ncn2CC(=O)O)n(C)c1=O [ACEFYLLINE] |  | 27600 | 
23 | CC(C)CCn1c(=O)c2[nH]cnc2n(CC(C)C)c1=O |  | 6240 | 
24 | CC(=O)OCCn1cnc2c1c(=O)n(C)c(=O)n2C |  | 23200 | 
25 | COc1ccc(-c2nc3c([nH]2)c(=O)n(C)c(=O)n3C)cc1 |  | 394 | 
26 | Cn1cnc2c1c(=O)n(CC#N)c(=O)n2C |  | 21600 | 
27 | CC(=O)OCCn1c(=O)c2c(ncn2C)n(C)c1=O |  | 8710 | 
28 | Cn1cnc2c1c(=O)n(CC(=O)O)c(=O)n2C |  | 23500 | 
29 | Cn1c(=O)c2[nH]c(-c3ccc([N+](=O)[O-])cc3)nc2n(C)c1=O |  | 6940 | 
30 | CC(C)n1c(=O)n(C)c(=O)c2[nH]cnc21 |  | 4890 | 
31 | CCCn1c(=O)c2nc(-c3c(F)cccc3F)[nH]c2n(CCC)c1=O |  | 310 | 
32 | CN(C)c1ccc(-c2nc3c([nH]2)c(=O)n(C)c(=O)n3C)cc1 |  | 289 | 
33 | CCCCn1c(=O)c2nc[nH]c2n(CC)c1=O | 2170 | 1720 | Displacement [5]: < 10%
